The test system of one data set is BCL1. Kind of data set: Inhibition of PTEN expression in mouse BCL1 cells after 62 hrs by Western blotting. In kind it is functional, cell-based. The following applies: BCL1, 62 h. The procedure, abridged: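 BCL1 cells were grown in DMEM with 10% FBS at 37 °C, 5% CO2. Compound was delivered to 2×10^6 cells by electroporation (200 V, 1000 uF, 13 ohms), and cells were harvested 62 h later. Western blot of RIPA lysates used rabbit anti-PTEN and anti-CD40 (1:1000) with HRP secondary and ECL detection. PTEN was normalized to CD40. n=3, mean ± SD.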
Background: In western blotting, separated proteins are transferred to a membrane and probed.

The test system of data set [1] is Mus musculus. Kind of data set: Inhibition of PTEN expression in Balb/C mouse white adipose tissue assessed as reduction of full length transcript at 10 to 40 mg/kg, ip administered thrice a week for 2 weeks measured 48 hrs after last dose […]. In kind it is functional, organism-based.
The test system of data set [2] is Mus musculus. Kind of data set: Toxicity in Balb/C mouse assessed as change in serum bilirubin levels at 10 to 40 mg/kg, ip administered thrice a week for 2 weeks measured 48 hrs after last dose. Type of data set: organism-based. Further details: dose 10-40 mg/kg, route intraperitoneal. The following applies: in vivo. The procedure, abridged:
(§1)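 Male Balb/c mice, 6–8 wk, n=4/group, received compound i.p. in PBS (10 ul/g) 3x/wk for 2 wk. Body weight was monitored throughout. At 48 h after the last dose, mice were anesthetized with isoflurane and bled by cardiac puncture. Serum AST, ALT, BUN, bilirubin, glucose and triglycerides were compared with the saline group. ALT rise below 2x normal was counted as absent.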

For data set [3], the system named is Mus musculus. Kind of data set: Toxicity in Balb/C mouse assessed as change in body weight at 10 to 40 mg/kg, ip administered thrice a week for 2 weeks measured 48 hrs after last dose. In kind it is organism-based. Further details: dose 10-40 mg/kg, route intraperitoneal. The following applies: in vivo. The procedure, abridged: as §1
Data set [4] concerns Mus musculus. Kind of data set: Toxicity in Balb/C mouse assessed as change in serum ALT levels at 10 to 40 mg/kg, ip administered thrice a week for 2 weeks measured 48 hrs after last dose. In kind it is organism-based. To be noted: in vivo. Further details: dose 10-40 mg/kg, route intraperitoneal. The procedure, abridged:
as §1

Data set [5] has as its system Mus musculus. Kind of data set: Inhibition of PTEN expression in Balb/C mouse liver at 10 to 40 mg/kg, ip administered thrice a week for 2 weeks measured 48 hrs after last dose by Western blot analysis. Type of data set: functional, organism-based. The procedure, abridged:
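Male Balb/c mice, 6–8 wk, n=4/group, dosed i.p. in PBS 3x/wk for 2 wk and killed 48 h after the last dose. Tissue was homogenized in RIPA buffer with protease inhibitors, and protein was measured by Lowry assay. Lysates were run on 10% PAGE and blotted to PVDF. Blots were probed with rabbit anti-PTEN (1:1000) and HRP anti-rabbit (1:2500), with ECL detection.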

For data set [6], the system named is Mus musculus. The data set can be described thus: Inhibition of PTEN expression in Balb/C mouse white adipose tissue assessed as upregulation of isoform lacking exon at 10 to 40 mg/kg, ip administered thrice a week for 2 weeks measured 48 hrs after last dose […]. In kind it is functional, organism-based.
Data set [7] concerns Mus musculus. The data set can be described thus: Toxicity in Balb/C mouse assessed as change in serum glucose levels at 10 to 40 mg/kg, ip administered thrice a week for 2 weeks measured 48 hrs after last dose. In kind it is organism-based. Further details: dose 10-40 mg/kg, route intraperitoneal. The following applies: in vivo. The procedure, abridged:
as §1

For data set [8], the system named is Mus musculus. Kind of data set: Toxicity in Balb/C mouse assessed as change in serum triglyceride levels at 10 to 40 mg/kg, ip administered thrice a week for 2 weeks measured 48 hrs after last dose. Type of data set: organism-based. To be noted: in vivo. Further details: dose 10-40 mg/kg, route intraperitoneal. The procedure, abridged: as §1
Data set [9] concerns Mus musculus. The data set can be described thus: Toxicity in Balb/C mouse assessed as increase in spleen weight at 40 mg/kg, ip administered thrice a week for 2 weeks measured 48 hrs after last dose. In kind it is organism-based. Further details: dose 40 mg/kg, route intraperitoneal. The following applies: in vivo. The procedure, abridged:
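Male Balb/c mice, 6–8 wk, n=4/group, were dosed i.p. in PBS 3x/wk for 2 wk at 40 mg/kg. They were killed by cervical dislocation 48 h after the last dose. Spleen weight was taken at necropsy and compared with the saline-treated group.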

Data set [10] concerns Mus musculus. The data set can be described thus: Inhibition of PTEN expression in Balb/C mouse kidney at 10 to 40 mg/kg, ip administered thrice a week for 2 weeks measured 48 hrs after last dose.
The subject of data set [11] is Mus musculus. Kind of data set: Toxicity in Balb/C mouse assessed as change in serum AST levels at 10 to 40 mg/kg, ip administered thrice a week for 2 weeks measured 48 hrs after last dose. Further details: dose 10-40 mg/kg, route intraperitoneal. The following applies: in vivo. In kind it is organism-based. The procedure, abridged: as §1
Data set [12] relates to Mus musculus. The data set can be described thus: Toxicity in Balb/C mouse assessed as change in blood urea nitrogen levels at 10 to 40 mg/kg, ip administered thrice a week for 2 weeks measured 48 hrs after last dose. Type of data set: organism-based. Further details: dose 10-40 mg/kg, route intraperitoneal. To be noted: in vivo. The procedure, abridged: as §1

Calls of active or inactive are those of the source. No cut-off for these calls is given here.

Consider 6 compounds from ChEMBL document CHEMBL1155469, “Peptide nucleic acids conjugated to short basic peptides show improved pharmacokinetics and antisense activity in adipose tissue” (J Med Chem, 2010).

In the case of `COCCO[C@@H]1[C@H](OP(=O)(S)OC[C@H]2O[C@@H](n3cc(C)c(=O)[nH]c3=O)C[C@@H]2OP(=O)(S)OC[C@H]2O[C@@H](n3cnc4c(N)ncnc43)[C@H](OCCOC)[C@@H]2OP(=O)(S)OC[C@H]2O[C@@H](n3cnc4c(=O)[nH]c(N)nc43)[C@H](OCCOC)[C@@H]2OP(=O)(S)OC[C@H]2O[C@@H](n3cnc4c(N)ncnc43)[C@H](OCCOC)[C@@H]2OP(=O)(S)OC[C@H]2O[C@@H](n3cnc4c(=O)[nH]c(N)nc43)[C@H](OCCOC)[C@@H]2OP(=O)(S)OC[C@H]2O[C@@H](n3cnc4c(N)ncnc43)[C@H](OCCOC)[C@@H]2OP(=O)(S)OC[C@H]2O[C@@H](n3cnc4c(N)ncnc43)[C@H](OCCOC)[C@@H]2OP(=O)(S)OC[C@H]2O[C@@H](n3cnc4c(N)ncnc43)[C@H](OCCOC)[C@@H]2OP(=O)(S)OC[C@H]2O[C@@H](n3cnc4c(=O)[nH]c(N)nc43)[C@H](OCCOC)[C@@H]2O)[C@@H](COP(=O)(S)O[C@H]2[C@@H](OCCOC)[C@H](n3ccc(N)nc3=O)O[C@@H]2COP(=O)(S)O[C@H]2[C@@H](OCCOC)[C@H](n3cnc4c(N)ncnc43)O[C@@H]2COP(=O)(S)O[C@H]2[C@@H](OCCOC)[C@H](n3ccc(N)nc3=O)O[C@@H]2COP(=O)(S)O[C@H]2C[C@H](n3cc(C)c(=O)[nH]c3=O)O[C@@H]2COP(=O)(S)O[C@H]2C[C@H](n3cc(C)c(=O)[nH]c3=O)O[C@@H]2COP(=O)(S)O[C@H]2C[C@H](n3cc(C)c(=O)[nH]c3=O)O[C@@H]2COP(=O)(S)O[C@H]2[C@@H](OCCOC)[C@H](n3cnc4c(=O)[nH]c(N)nc43)O[C@@H]2COP(=O)(S)O[C@H]2[C@@H](OCCOC)[C@H](n3cnc4c(N)ncnc43)O[C@@H]2COP(=O)(S)O[C@H]2C[C@H](n3cc(C)c(=O)[nH]c3=O)O[C@@H]2COP(=O)(S)O[C@H]2[C@@H](OCCOC)[C@H](n3cnc4c(N)ncnc43)O[C@@H]2CO)O[C@H]1n1ccc(N)nc1=O` (some centres not stated), the half-inhibitory concentration (IC50) (commonly the concentration at which inhibition is half-maximal) with BCL1 was 2.2 µM.
The same measure, in the same setting: as for `Cc1cn(CC(=O)N(CCNC(=O)CN(CCN)C(=O)Cn2ccc(N)nc2=O)CC(=O)NCCN(CC(=O)NCCN(CC(=O)NCCN(CC(=O)NCCN(CC(=O)NCCN(CC(=O)NCCN(CC(=O)NCCN(CC(=O)NCCN(CC(=O)NCCN(CC(=O)NCCN(CC(=O)NCCN(CC(=O)NCCN(CC(=O)NCCN(CC(=O)N[C@@H](CCCCN)C(N)=O)C(=O)Cn2cnc3c(N)ncnc32)C(=O)Cn2ccc(N)nc2=O)C(=O)Cn2cnc3c(N)ncnc32)C(=O)Cn2cc(C)c(=O)[nH]c2=O)C(=O)Cn2ccc(N)nc2=O)C(=O)Cn2cc(C)c(=O)[nH]c2=O)C(=O)Cn2cnc3c(N)ncnc32)C(=O)Cn2ccc(N)nc2=O)C(=O)Cn2cnc3c(N)ncnc32)C(=O)Cn2ccc(N)nc2=O)C(=O)Cn2cnc3c(=O)[nH]c(N)nc32)C(=O)Cn2cnc3c(N)ncnc32)C(=O)Cn2ccc(N)nc2=O)c(=O)[nH]c1=O`, the figure is 1 µM; as for `Cc1cn(CC(=O)N(CCNC(=O)CN(CCNC(=O)CN(CCNC(=O)CN(CCNC(=O)CN(CCN)C(=O)Cn2cnc3c(N)ncnc32)C(=O)Cn2cnc3c(=O)[nH]c(N)nc32)C(=O)Cn2cc(C)c(=O)[nH]c2=O)C(=O)Cn2cc(C)c(=O)[nH]c2=O)CC(=O)NCCN(CC(=O)NCCN(CC(=O)NCCN(CC(=O)NCCN(CC(=O)NCCN(CC(=O)NCCN(CC(=O)NCCN(CC(=O)NCCN(CC(=O)NCCN(CC(=O)NCCN(CC(=O)N[C@@H](CCCCN)C(N)=O)C(=O)Cn2cnc3c(N)ncnc32)C(=O)Cn2cnc3c(=O)[nH]c(N)nc32)C(=O)Cn2cnc3c(N)ncnc32)C(=O)Cn2cnc3c(=O)[nH]c(N)nc32)C(=O)Cn2cnc3c(N)ncnc32)C(=O)Cn2cc(C)c(=O)[nH]c2=O)C(=O)Cn2ccc(N)nc2=O)C(=O)Cn2ccc(N)nc2=O)C(=O)Cn2cnc3c(N)ncnc32)C(=O)Cn2ccc(N)nc2=O)c(=O)[nH]c1=O`, 2.4 µM.
Consider `Cc1cn(CC(=O)N(CCNC(=O)CN(CCNC(=O)CN(CCNC(=O)CN(CCNC(=O)CN(CCNC(=O)CN(CCNC(=O)CN(CCNC(=O)CN(CCNC(=O)CN(CCNC(=O)CN(CCNC(=O)CN(CCNC(=O)CN(CCNC(=O)[C@H](CCCCN)N(CCNC(=O)[C@H](CCCCN)NC(=O)[C@H](CCCCN)NC(=O)[C@H](CCCCN)NC(=O)[C@H](CCCCN)NC(=O)[C@H](CCCCN)NC(=O)[C@H](CCCCN)NC(=O)[C@H](CCCCN)NC(=O)[C@@H](N)CCCCN)C(=O)Cn2cc(C)c(=O)[nH]c2=O)C(=O)Cn2ccc(N)nc2=O)C(=O)Cn2cc(C)c(=O)[nH]c2=O)C(=O)Cn2cnc3c(N)ncnc32)C(=O)Cn2cnc3c(N)ncnc32)C(=O)Cn2ccc(N)nc2=O)C(=O)Cn2ccc(N)nc2=O)C(=O)Cn2cnc3c(N)ncnc32)C(=O)Cn2ccc(N)nc2=O)C(=O)Cn2cnc3c(N)ncnc32)C(=O)Cn2cc(C)c(=O)[nH]c2=O)C(=O)Cn2ccc(N)nc2=O)CC(=O)NCCN(CC(=O)NCCN(CC(=O)NCCN(CC(=O)N[C@@H](CCCCN)C(N)=O)C(=O)Cn2cnc3c(N)ncnc32)C(=O)Cn2cnc3c(=O)[nH]c(N)nc32)C(=O)Cn2ccc(N)nc2=O)c(=O)[nH]c1=O`, for which the result in the data set on Mus musculus [1] and in the data set with Mus musculus [6] was inactive. Besides, the Activity result with Mus musculus [2] is “Non-toxic”; in the data set on Mus musculus [3], “Non-toxic”; in the data set on Mus musculus [4], “Non-toxic”; with Mus musculus [7], “Non-toxic”; in the data set with Mus musculus [8], “Non-toxic”; in the data set on Mus musculus [9] it was 145%. Besides, the Activity entry in the data set with Mus musculus [11] and with Mus musculus [12] was “Non-toxic” throughout. Besides, the inhibition result with Mus musculus [5] and in the data set on Mus musculus [10] was “inactive” each time.
Consider `Cc1cn(CC(=O)N(CCN)CC(=O)NCCN(CC(=O)NCCN(CC(=O)NCCN(CC(=O)NCCN(CC(=O)NCCN(CC(=O)NCCN(CC(=O)NCCN(CC(=O)NCCN(CC(=O)NCCN(CC(=O)NCCN(CC(=O)NCCN(CC(=O)NCCN(CC(=O)NCCN(CC(=O)NCCN(CC(=O)N[C@@H](CCCCN)C(N)=O)C(=O)Cn2cnc3c(=O)[nH]c(N)nc32)C(=O)Cn2cnc3c(N)ncnc32)C(=O)Cn2cnc3c(N)ncnc32)C(=O)Cn2cnc3c(N)ncnc32)C(=O)Cn2cnc3c(=O)[nH]c(N)nc32)C(=O)Cn2cnc3c(N)ncnc32)C(=O)Cn2cnc3c(=O)[nH]c(N)nc32)C(=O)Cn2cnc3c(N)ncnc32)C(=O)Cn2cc(C)c(=O)[nH]c2=O)C(=O)Cn2ccc(N)nc2=O)C(=O)Cn2ccc(N)nc2=O)C(=O)Cn2cnc3c(N)ncnc32)C(=O)Cn2ccc(N)nc2=O)C(=O)Cn2cc(C)c(=O)[nH]c2=O)c(=O)[nH]c1=O`, for which the midpoint of inhibition in the data set with BCL1, the IC50, lay at 3 µM.
The same measure, in the same setting: next, `Cc1cn(CC(=O)N(CCNC(=O)CN(CCNC(=O)CN(CCNC(=O)CN(CCNC(=O)CN(CCNC(=O)CN(CCNC(=O)CN(CCN)C(=O)Cn2cnc3c(N)ncnc32)C(=O)Cn2cc(C)c(=O)[nH]c2=O)C(=O)Cn2cnc3c(N)ncnc32)C(=O)Cn2cnc3c(=O)[nH]c(N)nc32)C(=O)Cn2cc(C)c(=O)[nH]c2=O)C(=O)Cn2cc(C)c(=O)[nH]c2=O)CC(=O)NCCN(CC(=O)NCCN(CC(=O)NCCN(CC(=O)NCCN(CC(=O)NCCN(CC(=O)NCCN(CC(=O)NCCN(CC(=O)NCCN(CC(=O)N[C@@H](CCCCN)C(N)=O)C(=O)Cn2cnc3c(N)ncnc32)C(=O)Cn2cnc3c(=O)[nH]c(N)nc32)C(=O)Cn2cnc3c(N)ncnc32)C(=O)Cn2cc(C)c(=O)[nH]c2=O)C(=O)Cn2ccc(N)nc2=O)C(=O)Cn2ccc(N)nc2=O)C(=O)Cn2cnc3c(N)ncnc32)C(=O)Cn2ccc(N)nc2=O)c(=O)[nH]c1=O`: 3.2 µM.
